# In ChEMBL document CHEMBL5724801, “EUbOPEN Chemogenomics Library - Multiplex” (2024):
# Where “and” joins values, the source holds several entries; their conditions need not be identical. Equal entries are not always repeated.
# Legend:
# U2OS = assay: Multiplex assay against U2OS; type: toxicity, cell-based; details: human
# In short: (§1)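 Imaging took place on a CQ1 microscope at 37°C and 5% CO2 once compound had been added to live cells stained at seeding with Hoechst33342, BioTracker Green Microtubule Cytoskeleton Dye, MitoTracker Red and Annexin V Alexa Fluor 680. CellPathfinder machine-learning gating classed cells as Hoechst high-intensity objects or normal cells, classed normal cells as having healthy, pyknosed or fragmented nuclei, and classed pyknosed cells as mitotic or apoptotic. Tubulin, mitochondrial-mass and membrane-permeability phenotypes are per cents of the healthy-nucleus cells.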
# Fibroblast = assay: Multiplex assay against human fibroblast; type: toxicity, cell-based; in short: as §1
# [1] = 12 h, 1 µM, compound concentration 1 uM
# [2] = 12 h, 10 µM, compound concentration 10 uM
# [3] = 24 h, 1 µM, compound concentration 1 uM
# [4] = 24 h, 10 µM, compound concentration 10 uM
# [5] = 48 h, 1 µM, compound concentration 1 uM
# [6] = 48 h, 10 µM, compound concentration 10 uM
smiles,measurement,setting,value
Cl.O=S(=O)(c1cccc2c(I)cccc12)N1CCCNCC1,Population Apoptotic (%),U2OS; [1],56.67% and 27.27%
same,Population Fragmented Nuclei (%),U2OS; [1],2.94% and 4.55%
same,Population Healthy Nuclei (%),U2OS; [1],89.04% and 87.12%
same,Population Hoechst High Intensity Objects (%),U2OS; [1],0%
same,Population Membrane Permeable-Phenotype (%),U2OS; [1],1.5% and 1.74%
same,Population Mitochondria Different-Phenotype (%),U2OS; [1],0.3% and 6.09%
same,Population Mitotic Cells (%),U2OS; [1],43.33% and 72.73%
same,Population Normal (%),U2OS; [1],100%
same,Population Pyknosed Nuclei (%),U2OS; [1],8.02% and 8.33%
same,Population Tubulin-Different-Phenotype (%),U2OS; [1],1.2% and 0%
same,Total Cell Count,U2OS; [1],374 and 132
same,Population Apoptotic (%),U2OS; [2],35.59% and 25%
same,Population Fragmented Nuclei (%),U2OS; [2],1.04% and 0.7%
same,Population Healthy Nuclei (%),U2OS; [2],86.75% and 74.13%
same,Population Hoechst High Intensity Objects (%),U2OS; [2],0%
same,Population Membrane Permeable-Phenotype (%),U2OS; [2],1.67% and 4.72%
same,Population Mitotic Cells (%),U2OS; [2],64.41% and 75%
same,Population Normal (%),U2OS; [2],100%
same,Population Pyknosed Nuclei (%),U2OS; [2],12.22% and 25.17%
same,Population Tubulin-Different-Phenotype (%),U2OS; [2],5.73% and 1.89%
same,Population Apoptotic (%),U2OS; [3],47.27% and 30.77%
same,Population Fragmented Nuclei (%),U2OS; [3],1.85% and 3.49%
same,Population Healthy Nuclei (%),U2OS; [3],86.83% and 88.95%
same,Population Hoechst High Intensity Objects (%),U2OS; [3],0% and 0.58%
same,Population Membrane Permeable-Phenotype (%),U2OS; [3],1.42% and 0.65%
same,Population Mitochondria Different-Phenotype (%),U2OS; [3],0% and 4.58%
same,Population Mitotic Cells (%),U2OS; [3],52.73% and 69.23%
same,Population Normal (%),U2OS; [3],100% and 99.42%
same,Population Pyknosed Nuclei (%),U2OS; [3],11.32% and 7.56%
same,Population Tubulin-Different-Phenotype (%),U2OS; [3],0.47% and 1.96%
same,Total Cell Count,U2OS; [3],486 and 173
same,Population Apoptotic (%),U2OS; [4],46.38% and 25%
same,Population Fragmented Nuclei (%),U2OS; [4],1.31% and 1.69%
same,Population Healthy Nuclei (%),U2OS; [4],87.4% and 73.6%
same,Population Hoechst High Intensity Objects (%),U2OS; [4],0%
same,Population Membrane Permeable-Phenotype (%),U2OS; [4],0.94% and 3.82%
same,Population Mitotic Cells (%),U2OS; [4],53.62% and 75%
same,Population Normal (%),U2OS; [4],100%
same,Population Pyknosed Nuclei (%),U2OS; [4],11.29% and 24.72%
same,Population Tubulin-Different-Phenotype (%),U2OS; [4],1.87% and 3.05%
same,Population Apoptotic (%),U2OS; [5],40% and 50%
same,Population Fragmented Nuclei (%),U2OS; [5],1.92% and 2.4%
same,Population Healthy Nuclei (%),U2OS; [5],89.6% and 90.07%
same,Population Hoechst High Intensity Objects (%),U2OS; [5],0%
same,Population Membrane Permeable-Phenotype (%),U2OS; [5],0.88% and 3.42%
same,Population Mitochondria Different-Phenotype (%),U2OS; [5],0% and 2.66%
same,Population Mitotic Cells (%),U2OS; [5],60% and 50%
same,Population Normal (%),U2OS; [5],100%
same,Population Pyknosed Nuclei (%),U2OS; [5],8.47% and 7.53%
same,Population Tubulin-Different-Phenotype (%),U2OS; [5],0.88% and 2.28%
same,Population Apoptotic (%),U2OS; [6],44.03% and 45.31%
same,Population Fragmented Nuclei (%),U2OS; [6],1.9% and 3.72%
same,Population Healthy Nuclei (%),U2OS; [6],82.95% and 72.49%
same,Population Hoechst High Intensity Objects (%),U2OS; [6],0.1% and 0%
same,Population Membrane Permeable-Phenotype (%),U2OS; [6],1.26% and 4.62%
same,Population Mitochondria Different-Phenotype (%),U2OS; [6],0.46% and 7.18%
same,Population Mitotic Cells (%),U2OS; [6],55.97% and 54.69%
same,Population Normal (%),U2OS; [6],99.9% and 100%
same,Population Pyknosed Nuclei (%),U2OS; [6],15.14% and 23.79%
same,Population Tubulin-Different-Phenotype (%),U2OS; [6],3.21% and 4.62%
same,Population Apoptotic (%),Fibroblast; [1],20.93% and 13.51%
same,Population Fragmented Nuclei (%),Fibroblast; [1],13.23% and 4.19%
same,Population Healthy Nuclei (%),Fibroblast; [1],64.02% and 76.44%
same,Population Hoechst High Intensity Objects (%),Fibroblast; [1],0%
same,Population Membrane Permeable-Phenotype (%),Fibroblast; [1],4.96% and 4.79%
same,Population Mitochondria Different-Phenotype (%),Fibroblast; [1],9.92% and 6.85%
same,Population Mitotic Cells (%),Fibroblast; [1],79.07% and 86.49%
same,Population Normal (%),Fibroblast; [1],100%
same,Population Pyknosed Nuclei (%),Fibroblast; [1],22.75% and 19.37%
same,Population Tubulin-Different-Phenotype (%),Fibroblast; [1],14.88% and 28.08%
same,Total Cell Count,Fibroblast; [1],189 and 191
same,Population Fragmented Nuclei (%),Fibroblast; [2],9.25% and 6.27%
same,Population Healthy Nuclei (%),Fibroblast; [2],60.69% and 61.18%
same,Population Hoechst High Intensity Objects (%),Fibroblast; [2],0%
same,Population Membrane Permeable-Phenotype (%),Fibroblast; [2],5.71% and 3.85%
same,Population Mitochondria Different-Phenotype (%),Fibroblast; [2],15.24% and 15.38%
same,Population Mitotic Cells (%),Fibroblast; [2],94.23% and 67.47%
same,Population Normal (%),Fibroblast; [2],100%
same,Population Pyknosed Nuclei (%),Fibroblast; [2],30.06% and 32.55%
same,Population Tubulin-Different-Phenotype (%),Fibroblast; [2],25.71% and 55.13%
same,Total Cell Count,Fibroblast; [2],173 and 255
same,Population Apoptotic (%),Fibroblast; [3],7.89% and 13.64%
same,Population Fragmented Nuclei (%),Fibroblast; [3],8.84% and 7.04%
same,Population Healthy Nuclei (%),Fibroblast; [3],73.49% and 81.91%
same,Population Hoechst High Intensity Objects (%),Fibroblast; [3],0%
same,Population Membrane Permeable-Phenotype (%),Fibroblast; [3],4.43% and 3.07%
same,Population Mitochondria Different-Phenotype (%),Fibroblast; [3],6.33% and 6.13%
same,Population Mitotic Cells (%),Fibroblast; [3],92.11% and 86.36%
same,Population Normal (%),Fibroblast; [3],100%
same,Population Pyknosed Nuclei (%),Fibroblast; [3],17.67% and 11.06%
same,Population Tubulin-Different-Phenotype (%),Fibroblast; [3],16.46% and 28.22%
same,Total Cell Count,Fibroblast; [3],215 and 199
same,Population Apoptotic (%),Fibroblast; [4],11.9% and 25.45%
same,Population Fragmented Nuclei (%),Fibroblast; [4],8.42% and 3.61%
same,Population Healthy Nuclei (%),Fibroblast; [4],69.47% and 76.53%
same,Population Hoechst High Intensity Objects (%),Fibroblast; [4],0%
same,Population Membrane Permeable-Phenotype (%),Fibroblast; [4],3.79% and 5.66%
same,Population Mitochondria Different-Phenotype (%),Fibroblast; [4],9.85% and 15.57%
same,Population Mitotic Cells (%),Fibroblast; [4],88.1% and 74.55%
same,Population Normal (%),Fibroblast; [4],100%
same,Population Pyknosed Nuclei (%),Fibroblast; [4],22.11% and 19.86%
same,Population Tubulin-Different-Phenotype (%),Fibroblast; [4],34.85% and 63.21%
same,Total Cell Count,Fibroblast; [4],190 and 277
same,Population Apoptotic (%),Fibroblast; [5],25% and 33.33%
same,Population Fragmented Nuclei (%),Fibroblast; [5],8.44% and 10.78%
same,Population Healthy Nuclei (%),Fibroblast; [5],86.5% and 83.33%
same,Population Hoechst High Intensity Objects (%),Fibroblast; [5],0%
same,Population Membrane Permeable-Phenotype (%),Fibroblast; [5],1.46% and 7.06%
same,Population Mitotic Cells (%),Fibroblast; [5],75% and 66.67%
same,Population Normal (%),Fibroblast; [5],100%
same,Population Pyknosed Nuclei (%),Fibroblast; [5],5.06% and 5.88%
same,Total Cell Count,Fibroblast; [5],237 and 204
same,Population Apoptotic (%),Fibroblast; [6],25% and 50%
same,Population Healthy Nuclei (%),Fibroblast; [6],74.48% and 87.96%
same,Population Hoechst High Intensity Objects (%),Fibroblast; [6],0%
same,Population Membrane Permeable-Phenotype (%),Fibroblast; [6],0.56% and 9.13%
same,Population Mitochondria Different-Phenotype (%),Fibroblast; [6],10.11% and 9.51%
same,Population Mitotic Cells (%),Fibroblast; [6],75% and 50%
same,Population Normal (%),Fibroblast; [6],100%
same,Population Pyknosed Nuclei (%),Fibroblast; [6],8.37% and 7.36%
same,Population Tubulin-Different-Phenotype (%),Fibroblast; [6],19.1% and 53.99%
same,Total Cell Count,Fibroblast; [6],239 and 299
